Reference: ChEMBL document CHEMBL4840361, “Phytochemical Profiling and Biological Testing of the Constituents of the Australian Plant Haemodorum brevisepalum” (2021)
Activity calls are given as the source filed them. No cut-off for these calls is given here.

Tests used:
Cryptococcus neoformans = experiment: Antifungal activity against Cryptococcus neoformans var. grubii H99 ATCC 208821 assessed as fungal growth inhibition at 32 ug/ml measured after 3 days by resazurine dye based assay; format: functional, organism-based; conditions: dose 32.0 µg/ml, time 3.0 day
Outline: (§1)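 Screened through CO-ADD at 32 µg/mL against a panel of five bacteria and two fungi. Run in duplicate (n=2) on different plates. Activity was called when inhibition exceeded 80% with a Z-score above 2.5 in either replicate.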

Escherichia coli = experiment: Antibacterial activity against Escherichia coli ATCC 25922 assessed as bacterial growth inhibition at 32 ug/ml measured after 18 hrs by resazurine dye based assay; format: functional, organism-based; conditions: dose 32.0 µg/ml; outline: as §1
Staphylococcus aureus = experiment: Antibacterial activity against Staphylococcus aureus MRSA ATCC 43300 assessed as bacterial growth inhibition at 32 ug/ml measured after 18 hrs by resazurine dye based assay relative to control; format: functional; outline: as §1
Haemonchus contortus [1] = experiment: Anthelmintic activity against third stage larvae of Haemonchus contortus assessed as inhibition of xL3 larval motility at 20 uM measured after 72 hrs; format: functional, organism-based
Outline: (§2)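 Exsheathed third-stage larvae (xL3s) of Haemonchus contortus, screened at 20 µM in 96-well plates holding 300 xL3s per well; testing was done at the University of Melbourne.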

Haemonchus contortus [2] = experiment: Anthelmintic activity against third stage larvae of Haemonchus contortus assessed as inhibition of larval development at 20 uM measured after 7 days by microscopic analysis; format: functional, organism-based; conditions: time 7.0 day; outline: as §2
Candida albicans = experiment: Antifungal activity against Candida albicans ATCC 90028 assessed as fungal growth inhibition at 32 ug/ml measured after 3 days by resazurine dye based assay relative to control; format: functional; conditions: ATCC 90028, 72 h, time 3 day; outline: as §1

SMILES | Activity (Cryptococcus neoformans) | Activity (Escherichia coli) | inhibition at 32 µg/mL (Staphylococcus aureus) [%] | Activity (Haemonchus contortus [1]) | Activity (Haemonchus contortus [2]) | inhibition at 32 µg/mL (Candida albicans) [%]
O=C1OC(C(=O)O)c2cc(O)c(O[C@H]3O[C@@H](CO)[C@H](O)[C@@H](O)[C@@H]3O)c3c(-c4ccccc4)ccc1c23 (mixture of isomers) | inactive | inactive | – | – | – | –
COc1cc2ccc(=O)c3ccc4c5ccccc5oc1c4c23 | inactive | inactive | 58.4 | – | – | –
COc1cc2ccc(=O)c3cc(O[C@@H]4O[C@H](CO)[C@@H](O)[C@H](O)[C@H]4O)c4c5ccccc5oc1c4c23 | inactive | inactive | 8.1 | – | – | –
O=c1c(O[C@@H]2O[C@H](CO[C@@H]3O[C@H](CO)[C@@H](O)[C@H](O)[C@H]3O)[C@@H](O)[C@H](O)[C@H]2O)c(-c2ccc(O)c(O)c2)oc2cc(O)cc(O)c12 | inactive | inactive | – | – | – | –
CC(=O)OC[C@@H]1O[C@H](Oc2c(OC(C)=O)cc3c4c(ccc(-c5ccccc5)c24)C(=O)OC3)[C@@H](OC(C)=O)[C@H](OC(C)=O)[C@H]1OC(C)=O | inactive | inactive | – | – | – | –
O=C1C(O)=Cc2ccc(O[C@@H]3O[C@H](CO)[C@@H](O)[C@H](O)[C@H]3O)c3cc(-c4ccccc4O)cc1c23 | inactive | inactive | – | inactive | inactive | –
COC(=O)c1ccc(-c2ccccc2)c2c1C(=O)C=C(OC)C2=O | inactive | inactive | – | – | – | –
O=C1OCc2cc(O)c(O[C@@H]3O[C@H](CO)[C@@H](O)[C@H](O)[C@H]3O)c3c(-c4ccccc4)ccc1c23 | inactive | inactive | – | inactive | inactive | –
O=c1c(O[C@@H]2O[C@H](CO)[C@@H](O)[C@H](O)[C@H]2O)c(-c2ccc(O)c(O)c2)oc2cc(O)cc(O)c12 | inactive | inactive | – | – | – | –
COC1=Cc2cc(OC)c(O[C@@H]3O[C@H](CO)[C@@H](O)[C@H](O)[C@H]3O[C@@H]3O[C@H](COC(=O)/C=C/c4ccc(O)c(O)c4)[C@@H](O)[C@H](O)[C@H]3O)c3c(-c4ccccc4)ccc(c23)C1=O | inactive | inactive | – | inactive | inactive | –
O=C1C=Cc2cc(O)c(O[C@@H]3O[C@H](CO)[C@@H](O)[C@H](O)[C@H]3O)c3cc(-c4ccccc4O)cc1c23 | inactive | inactive | – | inactive | inactive | 38.7
O=C1C=Cc2cc(O[C@@H]3O[C@H](CO)[C@@H](O)[C@H](O)[C@H]3O)cc3c(-c4ccc(O)cc4)ccc1c23 | inactive | inactive | – | inactive | inactive | 29.6
O=C1C(O)=Cc2cc(O[C@@H]3O[C@H](CO[C@@H]4O[C@H](CO)[C@@H](O)[C@H](O)[C@H]4O)[C@@H](O)[C@H](O)[C@H]3O)cc3c(-c4ccc(O)c(O)c4)ccc1c23 | inactive | inactive | – | inactive | inactive | –
O=C1OC(O)c2cc(O)c(O[C@@H]3O[C@H](CO)[C@@H](O)[C@H](O)[C@H]3O)c3c(-c4ccccc4)ccc1c23 (mixture of isomers) | inactive | inactive | – | inactive | inactive | –
